# Source: PMC7127590 (European Journal of Medicinal Chemistry, 2010)
# Entries after “also recorded” stand apart in the source; their conditions may differ. Read-outs that look alike come from different tables or passages of the source.
# Legend:
# Assay type in all cases: cell-based
# Staphylococcus aureus = assay: MIC by tube dilution, S. aureus; conditions: 24 h, read-out: pMICsa (Eq. (1)) Obs.
# Method in brief: (§1)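 Tube-dilution MIC. Test compound was dissolved in DMSO at 100 μg/mL, then serially diluted in double-strength nutrient broth (I.P.). Tubes were incubated at 37 °C for 24 h. MIC was the lowest concentration that inhibited microbial growth. MIC values were converted to pMIC for QSAR.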
# Bacillus subtilis = assay: MIC by tube dilution, B. subtilis; conditions: 24 h, read-out: pMICbs (Eq. (2)) Obs.
# Method in brief: as §1
# Escherichia coli = assay: MIC by tube dilution, E. coli; conditions: 24 h, read-out: pMICec (Eq. (3)) Obs.
# Method in brief: as §1
# Candida albicans = assay: MIC by tube dilution, C. albicans; conditions: 48 h
# [1] = test system: S. aureus, B. subtilis, E. coli, C. albicans and A. niger; assay: average antimicrobial activity
# Method in brief: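 Tube-dilution MIC with test compound dissolved in DMSO at 100 μg/mL. Bacteria grew in double-strength nutrient broth at 37 °C for 24 h. C. albicans grew in Sabouraud dextrose broth at 37 °C for 48 h, and A. niger in the same broth at 25 °C for 7 days. MIC was the lowest growth-inhibiting concentration, converted to pMIC. pMICam = mean of the five pMIC values.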
# [2] = test system: Vesicular stomatitis virus
# HeLa cells = assay: cytotoxicity in uninfected HeLa cells; conditions: HeLa cell cultures, microscopically detectable alteration of cell morphology
# Method in brief: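 Uninfected HeLa cells were treated with serial dilutions of test compound, run in parallel with the CPE-reduction antiviral assay. Minimum cytotoxic concentration was the lowest concentration causing microscopically detectable alteration of normal cell morphology. CC50 was the 50% cytotoxic concentration, measured as cell viability by the colorimetric formazan-based MTS assay.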
# B. subtilis = assay: MBC determination, B. subtilis; conditions: static when MBC 3-fold higher than MIC
# Method in brief: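 100 μL of culture from each tube that stayed clear in the MIC test was subcultured on fresh medium. MBC was the lowest compound concentration producing a 99.9% end-point reduction.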
# [3] = read-out: pMICca (Eq. (4)) Obs.
# [4] = read-out: pMICam (Eq. (9)) Obs.
# [5] = read-out: pMICam MLR (Eq. (10)) Obs.
Compound,MIC (Staphylococcus aureus) [µM],MIC (Bacillus subtilis) [µM],MIC (Escherichia coli) [µM],MIC (Candida albicans; [3]) [µM],"MIC [1, 4] [µM]","MIC [1, 5] [µM]","antiviral activity against Vesicular stomatitis virus (VSV), in words [2]",Cytotoxicity Minimum cytotoxic conc. (HeLa cells),MIC (Candida albicans; read-out: pMICca) [µM],bacteriostatic/bactericidal action against B. subtilis (B. subtilis)
O=C(/C=C/c1ccccc1)N/N=C/c1ccccc1 [Compound 6],50.1,50.1,50.1,12.6,33.1,33.1,–,–,–,–
CCCCCCCCCCCCCCCC(=O)N/N=C/c1ccccc1 [Compound 3],34.7,34.7,31.6,17.4,38.9,38.9,–,–,–,–
C/C=C/C=C/C(=O)N/N=C/c1ccccc1 [Compound 5],58.9,58.9,58.9,117,58.9,58.9,–,–,–,–
COc1cc(OC)cc(C(=O)N/N=C/c2ccccc2Cl)c1 [Compound 19],38.9,38.9,38.9,9.77,27.5,27.5,active; also recorded: antiviral potential,100 µg/mL,–,–
COc1cc(OC)cc(C(=O)N/N=C/c2ccccc2)c1 [Compound 9],43.7,43.7,43.7,11,28.8,28.8,active; also recorded: antiviral potential,100 µg/mL,–,–
Cc1ccc(C(=O)N/N=C/c2ccccc2Cl)cc1 [Compound 18],45.7,45.7,45.7,24.5,35.5,35.5,–,–,24.5,–
Cc1cccc(C(=O)N/N=C/c2ccccc2)c1 [Compound 7],52.5,52.5,52.5,13.2,34.7,34.7,–,–,–,–
"NC(=O)c1ncn([C@@H]2O[C@H](CO)[C@@H](O)[C@H]2O)n1 [Ribavirin, reference compound]",–,–,–,–,–,–,–,>250 µM,–,–
O=C(N/N=C/c1ccccc1)c1cc([N+](=O)[O-])cc([N+](=O)[O-])c1 [Compound 10],39.8,39.8,39.8,20,30.2,30.2,–,–,20,–
CCCCCCCCCCCC(=O)N/N=C/c1ccccc1Cl [Compound 11],37.2,37.2,15.8,18.6,27.5,27.5,–,–,–,–
"Nc1ncnc2c1ncn2C[C@H](O)CO [(S)-DHPA, reference compound]",–,–,–,–,–,–,–,>250 µM,–,–
CCCCCCCCCCCCCCCCCC(=O)N/N=C/c1ccccc1Cl [Compound 14],29.5,29.5,29.5,14.8,28.8,28.8,–,–,–,active bactericidal agents
Cc1ccc(C(=O)N/N=C/c2ccccc2)cc1 [Compound 8],52.5,52.5,52.5,45.7,38.9,38.9,–,–,–,–
CCCCCCCCCCCCCC(=O)N/N=C/c1ccccc1Cl [Compound 12],33.9,33.9,33.9,75.9,46.8,46.8,–,–,–,–
Cc1cccc(C(=O)N/N=C/c2ccccc2Cl)c1 [Compound 17],45.7,45.7,45.7,45.7,42.7,42.7,–,–,–,–
CCCCCCCCCCCCCC(=O)N/N=C/c1ccccc1 [Compound 2],38,38,43.7,57.5,45.7,45.7,–,–,–,–
CCCCCCCCCCCCCCCC(=O)N/N=C/c1ccccc1Cl [Compound 13],31.6,32.4,31.6,7.94,26.9,26.9,–,–,–,active bactericidal agents
C/C=C/C=C/C(=O)N/N=C/c1ccccc1Cl [Compound 15],50.1,50.1,50.1,25.1,39.8,39.8,–,–,–,–
CCCCCCCCCCCC(=O)N/N=C/c1ccccc1 [Compound 1],41.7,50.1,41.7,61.7,50.1,50.1,–,–,–,–
O=C(/C=C/c1ccccc1)N/N=C/c1ccccc1Cl [Compound 16],43.7,43.7,43.7,17.4,30.2,30.2,–,–,17.4,–
CCCCCCCCCCCCCCCCCC(=O)N/N=C/c1ccccc1 [Compound 4],32.4,32.4,16.2,8.13,24.5,24.5,–,–,–,–
O=C(N/N=C/c1ccccc1Cl)c1cc([N+](=O)[O-])cc([N+](=O)[O-])c1 [Compound 20],35.5,35.5,35.5,8.91,25.1,25.1,–,–,–,–
